The test system of data set [1] is Mus musculus. Nature of the data set: Antialzheimer activity in 5XFAD mouse assessed as appearance of CAA in […] cortex at 600 ppm administered as rodent chow starting from 1.5 months and measured after 5 months by immunolabeling based confocal microscopic analysis. In kind it is functional, organism-based. The following applies: route po, time 3.5 months. A digest of the protocol: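 5xFAD mice fed PLX3397 at 600 ppm in AIN-76A chow from 1.5 to 5 months of age; brain sections stained with Thio-S and immunolabeled for IBA1, imaged by confocal microscopy for vascular Thio-S deposits.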

Data set [2] is described as follows: Drug concentration in wildtype mouse brain at 75 ppm administered as rodent chow starting from 1.5 months and measured after 5 months. The following applies: route po, time 3.5 months, read-out: Ct. Format: ADME, tissue-based. The method, boiled down: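 WT or 5xFAD mice were fed PLX3397 in AIN-76A chow at 600 ppm or 75 ppm from 1.5 to 5 months of age. Terminal brain and plasma drug concentrations were determined at study end.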

Data set [3] concerns the target T1, Macrophage colony-stimulating factor 1 receptor (Mus musculus) (UniProt P09581).
T1 sequence (whole entry): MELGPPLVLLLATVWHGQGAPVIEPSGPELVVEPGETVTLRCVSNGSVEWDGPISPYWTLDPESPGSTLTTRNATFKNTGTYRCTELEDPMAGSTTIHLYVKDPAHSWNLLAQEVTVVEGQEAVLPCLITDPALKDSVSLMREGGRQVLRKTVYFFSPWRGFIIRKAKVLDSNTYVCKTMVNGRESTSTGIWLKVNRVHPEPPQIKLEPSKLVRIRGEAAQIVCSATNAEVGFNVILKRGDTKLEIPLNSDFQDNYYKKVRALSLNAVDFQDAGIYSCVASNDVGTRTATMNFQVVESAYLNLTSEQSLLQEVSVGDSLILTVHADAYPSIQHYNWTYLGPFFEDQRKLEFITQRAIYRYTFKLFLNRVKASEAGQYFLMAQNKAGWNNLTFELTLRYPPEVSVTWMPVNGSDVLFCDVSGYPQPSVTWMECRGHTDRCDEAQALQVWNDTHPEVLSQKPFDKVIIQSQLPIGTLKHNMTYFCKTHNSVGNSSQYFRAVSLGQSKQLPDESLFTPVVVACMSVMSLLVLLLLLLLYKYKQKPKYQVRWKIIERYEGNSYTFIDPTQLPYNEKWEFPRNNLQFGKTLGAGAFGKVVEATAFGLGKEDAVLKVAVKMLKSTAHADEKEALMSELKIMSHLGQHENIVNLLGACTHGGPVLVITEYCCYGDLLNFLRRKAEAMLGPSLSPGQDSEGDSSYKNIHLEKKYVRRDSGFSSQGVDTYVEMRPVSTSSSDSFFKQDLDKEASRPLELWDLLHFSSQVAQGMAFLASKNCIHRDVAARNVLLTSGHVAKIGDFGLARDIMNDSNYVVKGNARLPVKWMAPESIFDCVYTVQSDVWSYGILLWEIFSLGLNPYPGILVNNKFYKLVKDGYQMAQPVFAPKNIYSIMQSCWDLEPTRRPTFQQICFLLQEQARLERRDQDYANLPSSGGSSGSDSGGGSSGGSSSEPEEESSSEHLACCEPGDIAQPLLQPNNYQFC
Nature of the data set: In vivo inhibition of CSF1R in wildtype mouse assessed as microglial numbers by measuring number of Iba positive cells per FOV in […] cortex at 75 ppm administered as rodent chow starting from 1.5 months and measured after 5 months by immunolabeling based confocal microscopic analysis (reference value: 200 to 275). The following applies: route po, time 3.5 months. Format: functional.

The next data set concerns the target Aurora kinase C (Homo sapiens, UniProt Q9UQB9). In words: Inhibition of AURKC (unknown origin).
The target of a further data set is Activin receptor type-1B (Homo sapiens, UniProt P36896). Nature of the data set: Inhibition of ACVR1B (unknown origin).
Chain of Activin receptor type-1B (P36896 whole entry, canonical isoform): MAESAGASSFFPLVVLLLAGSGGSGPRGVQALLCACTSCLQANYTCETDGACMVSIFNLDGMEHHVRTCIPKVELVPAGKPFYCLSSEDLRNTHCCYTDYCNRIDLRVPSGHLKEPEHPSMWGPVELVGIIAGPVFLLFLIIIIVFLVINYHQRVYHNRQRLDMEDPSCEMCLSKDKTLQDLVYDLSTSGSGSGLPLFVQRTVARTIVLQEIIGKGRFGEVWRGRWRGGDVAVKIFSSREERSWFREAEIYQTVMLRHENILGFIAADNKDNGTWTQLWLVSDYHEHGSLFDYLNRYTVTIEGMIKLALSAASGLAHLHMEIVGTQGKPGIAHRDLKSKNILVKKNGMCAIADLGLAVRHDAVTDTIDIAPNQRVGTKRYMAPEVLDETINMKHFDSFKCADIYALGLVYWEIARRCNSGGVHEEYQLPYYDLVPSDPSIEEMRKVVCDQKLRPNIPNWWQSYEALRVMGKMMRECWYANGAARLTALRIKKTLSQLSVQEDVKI
Data set [4] addresses Casein kinase I isoform gamma-1 (Homo sapiens, UniProt Q9HCP0). In words: Inhibition of CSNK1G1 (unknown origin).
Data set [5] addresses Casein kinase I isoform gamma-2 (Homo sapiens, UniProt P78368). Nature of the data set: Inhibition of CSNK1G2 (unknown origin).
The next data set has as its target Ephrin type-A receptor 3 (Homo sapiens, UniProt P29320). In words: Inhibition of EPHA3 (unknown origin).
Data set [6] deals with Receptor tyrosine-protein kinase erbB-2 (Homo sapiens, UniProt P04626). Nature of the data set: Inhibition of ERBB2 (unknown origin).
Chain of Receptor tyrosine-protein kinase erbB-2 (P04626 whole entry): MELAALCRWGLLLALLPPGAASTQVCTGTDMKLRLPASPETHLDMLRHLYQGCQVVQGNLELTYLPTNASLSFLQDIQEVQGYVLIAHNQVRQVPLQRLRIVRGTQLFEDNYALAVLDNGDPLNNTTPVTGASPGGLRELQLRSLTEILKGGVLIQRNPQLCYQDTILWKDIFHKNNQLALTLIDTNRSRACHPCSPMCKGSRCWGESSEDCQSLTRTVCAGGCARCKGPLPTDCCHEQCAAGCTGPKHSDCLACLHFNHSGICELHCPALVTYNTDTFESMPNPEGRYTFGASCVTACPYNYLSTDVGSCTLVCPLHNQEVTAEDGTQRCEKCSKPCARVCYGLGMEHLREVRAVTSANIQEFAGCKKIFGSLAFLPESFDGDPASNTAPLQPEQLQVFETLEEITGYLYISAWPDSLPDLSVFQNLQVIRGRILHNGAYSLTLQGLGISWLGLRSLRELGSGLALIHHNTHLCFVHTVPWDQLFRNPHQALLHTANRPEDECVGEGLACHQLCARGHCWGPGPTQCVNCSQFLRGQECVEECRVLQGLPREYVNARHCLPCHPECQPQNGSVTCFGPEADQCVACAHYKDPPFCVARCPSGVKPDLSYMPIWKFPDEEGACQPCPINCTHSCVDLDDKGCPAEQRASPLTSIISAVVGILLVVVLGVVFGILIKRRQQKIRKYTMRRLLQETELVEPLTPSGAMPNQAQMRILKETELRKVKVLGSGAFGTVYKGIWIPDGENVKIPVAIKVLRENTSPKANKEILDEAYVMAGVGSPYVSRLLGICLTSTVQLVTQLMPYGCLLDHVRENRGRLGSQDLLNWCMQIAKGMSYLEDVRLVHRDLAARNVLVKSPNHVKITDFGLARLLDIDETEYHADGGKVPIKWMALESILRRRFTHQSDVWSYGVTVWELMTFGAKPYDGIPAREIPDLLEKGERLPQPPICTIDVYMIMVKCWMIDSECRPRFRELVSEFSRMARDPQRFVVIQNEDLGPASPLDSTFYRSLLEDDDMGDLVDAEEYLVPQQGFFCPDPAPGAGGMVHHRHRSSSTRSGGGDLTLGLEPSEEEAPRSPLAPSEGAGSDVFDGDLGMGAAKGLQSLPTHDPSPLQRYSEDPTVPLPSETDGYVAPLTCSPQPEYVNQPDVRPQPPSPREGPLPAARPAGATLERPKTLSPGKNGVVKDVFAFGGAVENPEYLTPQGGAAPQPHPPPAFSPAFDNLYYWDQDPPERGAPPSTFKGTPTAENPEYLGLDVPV
The target of data set [7] is Tyrosine-protein kinase Fes/Fps (Homo sapiens, UniProt P07332). In words: Inhibition of FES (unknown origin).
The target in data set [8] is Homeodomain-interacting protein kinase 4 (Homo sapiens, UniProt Q8NE63). Nature of the data set: Inhibition of HIPK4 (unknown origin).
Chain of Homeodomain-interacting protein kinase 4 (Q8NE63 whole entry): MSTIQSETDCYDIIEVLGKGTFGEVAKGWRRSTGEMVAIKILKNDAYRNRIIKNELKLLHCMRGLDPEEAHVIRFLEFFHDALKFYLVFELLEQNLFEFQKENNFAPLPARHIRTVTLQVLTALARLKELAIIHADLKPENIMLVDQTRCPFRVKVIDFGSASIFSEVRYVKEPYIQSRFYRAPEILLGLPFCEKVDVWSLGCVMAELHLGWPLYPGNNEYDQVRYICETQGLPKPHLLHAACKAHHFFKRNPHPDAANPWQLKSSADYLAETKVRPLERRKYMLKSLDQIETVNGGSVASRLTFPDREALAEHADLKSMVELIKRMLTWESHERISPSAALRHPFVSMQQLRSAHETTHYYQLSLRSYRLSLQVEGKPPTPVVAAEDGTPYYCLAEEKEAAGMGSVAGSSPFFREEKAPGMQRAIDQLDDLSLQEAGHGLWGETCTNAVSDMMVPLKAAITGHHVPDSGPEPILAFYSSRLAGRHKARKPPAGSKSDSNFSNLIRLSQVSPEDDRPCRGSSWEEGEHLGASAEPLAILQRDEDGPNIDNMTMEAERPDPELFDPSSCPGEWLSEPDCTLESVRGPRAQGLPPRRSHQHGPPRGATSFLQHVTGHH
In data set [9] the target is Macrophage-stimulating protein receptor (Homo sapiens, UniProt Q04912). In words: Inhibition of MST1R (unknown origin).
For data set [10], the target named is Phosphatidylinositol 3-kinase catalytic subunit type 3 (Homo sapiens, UniProt Q8NEB9). Nature of the data set: Inhibition of PIK3C3 (unknown origin).
The target of data set [11] is cGMP-dependent protein kinase 1 (Homo sapiens, UniProt Q13976). In words: Inhibition of PRKG1 (unknown origin).
Chain of cGMP-dependent protein kinase 1 (Q13976 whole entry): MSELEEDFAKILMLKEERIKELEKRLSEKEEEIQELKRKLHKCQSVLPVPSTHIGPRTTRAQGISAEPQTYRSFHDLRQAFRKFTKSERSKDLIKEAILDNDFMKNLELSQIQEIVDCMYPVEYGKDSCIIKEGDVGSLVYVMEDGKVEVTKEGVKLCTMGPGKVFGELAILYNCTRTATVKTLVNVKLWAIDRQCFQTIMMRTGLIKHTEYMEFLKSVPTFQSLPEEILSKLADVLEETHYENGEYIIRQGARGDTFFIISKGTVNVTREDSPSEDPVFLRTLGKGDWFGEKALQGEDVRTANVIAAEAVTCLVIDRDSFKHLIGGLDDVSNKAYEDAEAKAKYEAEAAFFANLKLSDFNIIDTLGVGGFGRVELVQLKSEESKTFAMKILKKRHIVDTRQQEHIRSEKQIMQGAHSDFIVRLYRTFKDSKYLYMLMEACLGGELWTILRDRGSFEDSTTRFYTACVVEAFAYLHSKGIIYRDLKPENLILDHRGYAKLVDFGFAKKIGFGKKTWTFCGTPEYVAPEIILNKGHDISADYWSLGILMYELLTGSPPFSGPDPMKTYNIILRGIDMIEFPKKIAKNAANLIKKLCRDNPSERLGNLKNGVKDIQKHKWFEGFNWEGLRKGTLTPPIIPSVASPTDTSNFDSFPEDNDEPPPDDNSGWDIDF
In data set [12] the target is Proto-oncogene tyrosine-protein kinase receptor Ret (Homo sapiens, UniProt P07949, Y791F). Nature of the data set: Inhibition of RET Y791F mutant (unknown origin).
Data set [13] deals with Rho-associated protein kinase 1 (Homo sapiens, UniProt Q13464). Nature of the data set: Inhibition of ROCK1 (unknown origin).
Chain of Rho-associated protein kinase 1 (Q13464 whole entry): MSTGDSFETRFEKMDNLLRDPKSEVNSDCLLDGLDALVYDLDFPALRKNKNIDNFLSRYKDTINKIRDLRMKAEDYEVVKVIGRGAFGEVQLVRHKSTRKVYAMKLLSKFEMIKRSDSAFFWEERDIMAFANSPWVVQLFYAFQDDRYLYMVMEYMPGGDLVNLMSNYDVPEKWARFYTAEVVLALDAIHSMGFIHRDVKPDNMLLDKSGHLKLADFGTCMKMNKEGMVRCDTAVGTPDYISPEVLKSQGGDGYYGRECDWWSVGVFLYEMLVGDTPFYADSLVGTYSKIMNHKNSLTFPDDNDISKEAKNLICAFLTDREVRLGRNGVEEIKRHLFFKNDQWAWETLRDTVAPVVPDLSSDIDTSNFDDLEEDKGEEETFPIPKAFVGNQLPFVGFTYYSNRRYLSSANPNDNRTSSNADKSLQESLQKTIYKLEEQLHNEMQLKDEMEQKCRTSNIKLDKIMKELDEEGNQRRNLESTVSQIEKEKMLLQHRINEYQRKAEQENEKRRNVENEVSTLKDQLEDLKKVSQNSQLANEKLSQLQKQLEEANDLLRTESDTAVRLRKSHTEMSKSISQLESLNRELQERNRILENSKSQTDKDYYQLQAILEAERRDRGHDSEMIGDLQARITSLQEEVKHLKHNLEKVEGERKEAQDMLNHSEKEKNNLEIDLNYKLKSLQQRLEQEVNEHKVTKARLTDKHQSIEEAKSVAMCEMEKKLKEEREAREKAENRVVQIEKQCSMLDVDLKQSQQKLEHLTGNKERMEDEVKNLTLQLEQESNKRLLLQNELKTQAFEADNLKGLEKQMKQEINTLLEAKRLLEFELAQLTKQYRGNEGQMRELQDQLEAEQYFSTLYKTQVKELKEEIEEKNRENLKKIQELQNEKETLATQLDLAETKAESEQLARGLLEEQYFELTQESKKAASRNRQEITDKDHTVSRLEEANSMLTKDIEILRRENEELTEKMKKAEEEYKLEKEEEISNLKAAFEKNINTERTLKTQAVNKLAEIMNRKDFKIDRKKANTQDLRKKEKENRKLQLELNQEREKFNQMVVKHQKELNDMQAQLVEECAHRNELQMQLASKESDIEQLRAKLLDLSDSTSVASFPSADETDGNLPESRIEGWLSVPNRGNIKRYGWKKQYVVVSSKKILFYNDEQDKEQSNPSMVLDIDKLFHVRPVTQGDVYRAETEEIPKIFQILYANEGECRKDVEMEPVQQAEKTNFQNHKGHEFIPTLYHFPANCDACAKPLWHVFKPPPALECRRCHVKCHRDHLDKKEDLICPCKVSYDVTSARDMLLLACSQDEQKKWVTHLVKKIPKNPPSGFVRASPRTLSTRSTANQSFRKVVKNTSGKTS
Data set [14] concerns Mus musculus. Nature of the data set: Effect on circulating leukocytes in wildtype mouse assessed as percentage of CD45+/PI- cells expressing CD11c at 1200 ppm administered as rodent chow for 10 to 24 weeks (reference value: 4.18 to 10.2 %). In kind it is functional. The note with it: route po, time 10-24 weeks.
Data set [15] can be described thus: Toxicity in wildtype mouse assessed as time spent in closed arm at 1200 ppm administered as rodent chow for 10 to 24 weeks by Elevated plus maze test (reference value: 73.3 to 220.6 sec). The note with it: in vivo, po, time 10-24 weeks.
In data set [16] the test system is Mus musculus. In words: Antialzheimer activity in 5XFAD mouse assessed as microglial elimination in thalamus by measuring reduction in Thio-S positive plaques at 1200 ppm administered as rodent chow for 14 weeks by Thio-S staining based confocal microscopic analysis. In kind it is functional, organism-based. The following applies: route po.
Data set [17] is described as follows: Effect on Siglech gene expression in wild type mouse cortex at 1200 ppm administered as rodent chow starting from 1.5 months and measured after 7 months by RNA-Seq analysis (reference value: 3.777 to 4.267 RPKM). Format: functional. The note with it: route po, time 5.5 months, 4015 h.
Data set [18] is described as follows: Effect on Pcdhac1 gene expression in wildtype mouse hippocampus assessed as percent change in Reads Per kilo base per Million mapped reads at 1200 ppm administered as rodent chow starting from 1.5 months and measured after 7 months by RNA-Seq analysis (reference value: 88.246 to 122.665 %). In kind it is functional. The note with it: route po, time 5.5 months, 4015 h.

Data set [19] has as its system Mus musculus. Nature of the data set: Prevention of Cx3cr1 gene upregulation in 5XFAD mouse hippocampus at 1200 ppm administered as rodent chow starting from 1.5 months and measured after 7 months by Nanostring analysis. Format: functional, tissue-based. The following applies: route po, time 5.5 months.
Data set [20] relates to Mus musculus. In words: Prevention of Trem2 gene upregulation in 5XFAD mouse hippocampus at 1200 ppm administered as rodent chow starting from 1.5 months and measured after 7 months by Nanostring analysis. Format: functional, tissue-based. The note with it: route po, time 5.5 months.
The test system of data set [21] is Mus musculus. In words: Prevention of Cacnb4 gene downregulation in 5XFAD mouse hippocampus at 1200 ppm administered as rodent chow starting from 1.5 months and measured after 7 months by Nanostring analysis. In kind it is functional, tissue-based. The note with it: route po, time 5.5 months.

Usually IC50 stands for the concentration at which inhibition is half-maximal.

SMILES strings stand for the structures. Activity calls are given as the source filed them. The calls are words filed in the database; no cut-off is given here.

Chain of Aurora kinase C (Q9UQB9 whole entry): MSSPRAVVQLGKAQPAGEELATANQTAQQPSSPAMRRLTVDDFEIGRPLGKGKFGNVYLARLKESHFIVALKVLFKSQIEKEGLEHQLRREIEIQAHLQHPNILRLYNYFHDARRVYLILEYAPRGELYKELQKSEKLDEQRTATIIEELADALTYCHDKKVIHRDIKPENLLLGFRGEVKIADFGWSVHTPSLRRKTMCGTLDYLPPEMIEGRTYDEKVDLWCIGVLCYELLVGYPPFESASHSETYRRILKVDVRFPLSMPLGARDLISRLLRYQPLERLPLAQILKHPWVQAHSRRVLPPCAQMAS

On to `FC(F)(F)c1ccc(CNc2ccc(Cc3c[nH]c4ncc(Cl)cc34)cn2)cn1` [PEXIDARTINIB], for which the outcome in the data set on Mus musculus [1] was Active. Besides, in data set [2], the concentration at 2555 h worked out at 300 nM. In [3], the Activity amounted to 162.
In the case of `COc1ncc(F)cc1CNc1ccc(Cc2c[nH]c3ncc(C)cc23)c(F)n1` [PLX-5622], the IC50 on Aurora kinase C is 1000 nM; against Activin receptor type-1B, more than 1000 nM; in data set [4], more than 1000 nM; in [5] it was more than 1000 nM; against Ephrin type-A receptor 3, more than 1000 nM; in data set [6] it was more than 1000 nM. Also, the IC50 in data set [7], in data set [8], in [9], in [10], in data set [11] and in data set [12] was more than 1000 nM throughout. In [13], this compound registered an IC50 of more than 1000 nM. For the same compound, the values for the Activity (in the data set with Mus musculus [14]; in [17]; in data set [18]) were 3.32%, 0 RPKM and 63.951%, respectively. Besides, the Time in [15] was determined as 90.5 s. The result in the data set on Mus musculus [16] was inactive. The outcome in the data set with Mus musculus [19], with Mus musculus [20] and in the data set on Mus musculus [21] was Active.

(Values after ChEMBL document CHEMBL5649170, “Sustained microglial depletion with CSF1R inhibitor impairs parenchymal plaque development in an Alzheimer's disease model” (Nat Commun, 2019).)
